Key:
HT-29 = experiment: Cytotoxicity against human HT-29 cells assessed as reduction in cell viability measured after 72 hrs by SRB assay; assay type: functional, cell-based; details: HT-29, 72 h
PC-3 = experiment: Cytotoxicity against human PC3 cells assessed as reduction in cell viability measured after 72 hrs by SRB assay; assay type: functional, cell-based; details: PC-3, 72 h
DU-145 = experiment: Cytotoxicity against human DU145 cells assessed as reduction in cell viability measured after 72 hrs by SRB assay; assay type: functional, cell-based; details: DU-145, 72 h
MDA-MB-231 = experiment: Cytotoxicity against human MDA-MB-231 cells assessed as reduction in cell viability measured after 72 hrs by SRB assay; assay type: functional, cell-based; details: MDA-MB-231, 72 h
HeLa = experiment: Cytotoxicity against human HeLa cells assessed as reduction in cell viability measured after 72 hrs by SRB assay; assay type: functional, cell-based
[1] = Toxicity in 24 hrs post fertilized zebrafish embryo assessed as developmental delay at 50 uM measured after 24 hrs by microscopic analysis; parameters: species or system Danio rerio; details: in vivo
Method in brief: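 Embryos raised at 28 °C to 24 hpf, then exposed to 50 μM in 1% DMSO in water (vehicle control) for 24 h; larvae examined and photographed by light microscopy for developmental morphology.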

MCF7 = experiment: Cytotoxicity against human MCF7 cells assessed as reduction in cell viability measured after 72 hrs by SRB assay; assay type: functional, cell-based; details: MCF7, 72 h

CC(=O)O[C@H]1C(=O)[C@@]2(C)[C@H]([C@H](OC(=O)c3ccccc3)[C@]3(O)C[C@H](OC(=O)[C@H](O)[C@@H](NC(=O)c4ccccc4)c4ccccc4)C(C)=C1C3(C)C)[C@]1(OC(C)=O)CO[C@@H]1C[C@@H]2O [PACLITAXEL]
IC50 (HT-29): 2 nM | IC50 (PC-3): 170 nM | IC50 (DU-145): 4 nM | IC50 (MDA-MB-231): 100 nM | IC50 (HeLa): 5 nM

C[C@@H]1C[C@@H]([C@H](O)CC2CC(=O)NC(=O)C2)C(=O)[C@@H](C)C1 [CYCLOHEXIMIDE]
Activity [1]: Toxic

Cc1c2ccncc2c(C)c2c1[nH]c1ccccc12 [ELLIPTECINE]
IC50 (MCF7): 800 nM

Reference: ChEMBL document CHEMBL4334445, “Caspase-Dependent Apoptosis in Prostate Cancer Cells and Zebrafish by Corchorusoside C from Streptocaulon juventas” (J Nat Prod, 2019)
